The text below walks through data of ChEMBL document CHEMBL3351848, “Novel insights into structure and function of factor XIIIa-inhibitor tridegin” (J Med Chem, 2014).

Calls of active or inactive are those of the source. The rule behind the calls is not given here. Residues, ends and D or L forms follow the SMILES beside them.

In test [1] the target is T1, Coagulation factor XIII B chain (Homo sapiens) (UniProt P05160).
T1 sequence (whole entry): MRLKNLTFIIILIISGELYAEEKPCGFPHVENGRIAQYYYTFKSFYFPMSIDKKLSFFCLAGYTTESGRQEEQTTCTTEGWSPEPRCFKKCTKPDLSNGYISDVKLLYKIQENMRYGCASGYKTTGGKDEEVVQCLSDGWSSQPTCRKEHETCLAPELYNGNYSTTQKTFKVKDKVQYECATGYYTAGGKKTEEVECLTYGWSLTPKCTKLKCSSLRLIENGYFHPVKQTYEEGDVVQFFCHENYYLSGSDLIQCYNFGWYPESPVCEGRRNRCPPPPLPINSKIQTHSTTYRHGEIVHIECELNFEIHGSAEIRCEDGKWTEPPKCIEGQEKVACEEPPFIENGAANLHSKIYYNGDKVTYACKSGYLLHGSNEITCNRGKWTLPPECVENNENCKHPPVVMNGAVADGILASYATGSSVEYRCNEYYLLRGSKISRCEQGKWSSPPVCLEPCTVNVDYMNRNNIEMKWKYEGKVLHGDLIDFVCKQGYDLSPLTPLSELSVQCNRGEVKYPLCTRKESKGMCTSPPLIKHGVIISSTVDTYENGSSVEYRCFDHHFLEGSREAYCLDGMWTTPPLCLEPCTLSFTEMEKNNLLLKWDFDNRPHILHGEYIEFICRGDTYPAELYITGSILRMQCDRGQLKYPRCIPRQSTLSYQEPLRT
Description: Binding affinity to nonactivated recombinant F13B subunit (unknown origin) by microscale thermophoresis method. The method, boiled down: (§1)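 Carboxyfluorescein-labeled peptide (2 μM solution, before mixing) in 50 mM Tris-HCl pH 7.5, 0.9% w/v NaCl, with Tween-20 to 0.1% final. Mixed with an equal volume of protein (FXIIIa, FXIII-A or FXIII-B) in the same buffer, 15 concentrations spanning 3.1 μM to 0.1 nM. After 20 min incubation, the mixture was loaded into glass capillaries and thermophoresis read three times per capillary.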
On the technique in general: Microscale thermophoresis detects binding through changes in fluorescence in a small temperature gradient.

Test [2] concerns the target T2, Protein-glutamine gamma-glutamyltransferase (Homo sapiens) (UniProt P21980).
T2 sequence (whole entry): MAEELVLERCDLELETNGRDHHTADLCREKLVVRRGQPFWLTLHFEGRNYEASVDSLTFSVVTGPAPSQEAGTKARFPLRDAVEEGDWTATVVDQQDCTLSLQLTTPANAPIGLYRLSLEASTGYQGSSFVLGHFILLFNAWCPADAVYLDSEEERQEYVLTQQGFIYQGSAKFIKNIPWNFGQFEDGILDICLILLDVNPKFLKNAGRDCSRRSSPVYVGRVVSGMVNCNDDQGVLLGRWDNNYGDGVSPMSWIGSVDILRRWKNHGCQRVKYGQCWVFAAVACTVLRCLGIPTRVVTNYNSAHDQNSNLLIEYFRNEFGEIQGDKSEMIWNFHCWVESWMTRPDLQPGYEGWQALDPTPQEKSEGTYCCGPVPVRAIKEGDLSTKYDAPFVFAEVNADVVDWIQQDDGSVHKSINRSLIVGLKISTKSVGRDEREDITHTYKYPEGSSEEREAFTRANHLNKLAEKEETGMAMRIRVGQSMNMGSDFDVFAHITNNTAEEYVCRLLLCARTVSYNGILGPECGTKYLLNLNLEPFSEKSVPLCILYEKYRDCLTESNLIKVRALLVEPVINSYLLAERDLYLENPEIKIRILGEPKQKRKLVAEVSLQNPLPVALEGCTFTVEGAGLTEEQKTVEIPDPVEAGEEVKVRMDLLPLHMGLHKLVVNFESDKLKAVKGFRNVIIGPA
Description: Inhibition of human TGase-2 using fluorogenic FRET substrate at 10 uM.

In test [3] the target is T3, Coagulation factor XIII A chain (Homo sapiens) (UniProt P00488).
T3 sequence (whole entry): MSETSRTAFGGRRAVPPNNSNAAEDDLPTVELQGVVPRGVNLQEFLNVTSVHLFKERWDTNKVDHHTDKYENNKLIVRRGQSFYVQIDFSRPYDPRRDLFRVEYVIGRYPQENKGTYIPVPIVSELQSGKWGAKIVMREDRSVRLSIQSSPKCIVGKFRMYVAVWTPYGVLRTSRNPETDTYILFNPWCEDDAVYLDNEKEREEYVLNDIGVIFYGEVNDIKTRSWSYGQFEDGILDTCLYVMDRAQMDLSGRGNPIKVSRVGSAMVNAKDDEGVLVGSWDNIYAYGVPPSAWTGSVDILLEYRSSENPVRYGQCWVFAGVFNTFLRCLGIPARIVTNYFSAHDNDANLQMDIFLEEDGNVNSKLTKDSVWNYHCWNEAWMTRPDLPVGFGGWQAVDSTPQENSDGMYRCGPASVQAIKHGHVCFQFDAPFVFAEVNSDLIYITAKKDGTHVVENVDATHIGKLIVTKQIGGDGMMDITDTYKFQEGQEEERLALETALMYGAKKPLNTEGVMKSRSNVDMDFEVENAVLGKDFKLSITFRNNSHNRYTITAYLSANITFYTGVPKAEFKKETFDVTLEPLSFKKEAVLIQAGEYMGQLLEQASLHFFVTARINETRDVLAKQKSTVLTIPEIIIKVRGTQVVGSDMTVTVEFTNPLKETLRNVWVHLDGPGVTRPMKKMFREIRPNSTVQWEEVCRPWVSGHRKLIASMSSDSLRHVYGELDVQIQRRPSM
Description: Binding affinity to nonactivated recombinant F13A subunit (unknown origin) by microscale thermophoresis method. The method, boiled down: as §1

In test [4] the target is T3, Coagulation factor XIII A chain (Homo sapiens). Description: Inhibition of recombinant F13a (unknown origin) using H-Tyr-Glu(pNA)-Val-Lys-Val-Ile-Gly-NH2 as substrate by chromogenic assay.

As a reminder, the inhibition is the relative decrease from the control value, in per cent. In the case of `CC[C@H](C)[C@H](NC(=O)CNC(=O)[C@H](CCC(N)=O)NC(=O)[C@H](Cc1cnc[nH]1)NC(=O)[C@H](Cc1c[nH]c2ccccc12)NC(=O)[C@H](CCC(=O)O)NC(=O)[C@H](CCCCN)NC(=O)[C@H](CS)NC(=O)[C@@H]1CCCN1C(=O)[C@H](CC(C)C)NC(=O)[C@H](CC(C)C)NC(=O)[C@@H](N)CCCCN)C(=O)N1CCC[C@H]1C(=O)N[C@@H](CC(N)=O)C(=O)N1CCC[C@H]1C(=O)N[C@@H](CCCNC(=N)N)C(=O)N[C@@H](CS)C(=O)N[C@@H](Cc1c[nH]c2ccccc12)C(=O)N[C@@H](CS)C(=O)NCC(=O)N[C@@H](C)C(=O)N[C@@H](CC(=O)O)C(=O)N[C@@H](CC(C)C)C(=O)N[C@@H](CCC(=O)O)C(=O)N[C@@H](CS)C(=O)N[C@@H](C)C(=O)N[C@@H](CCC(N)=O)C(=O)N[C@@H](CC(=O)O)C(=O)N[C@@H](CCC(N)=O)C(=O)N[C@@H](Cc1ccc(O)cc1)C(=O)N[C@@H](CS)C(=O)N[C@@H](C)C(=O)N[C@@H](Cc1ccccc1)C(=O)N[C@H](C(=O)N1CCC[C@H]1C(=O)N[C@@H](CCC(N)=O)C(=O)N[C@@H](CS)C(=O)O)[C@@H](C)CC` (H-KLLPCKEWHQGIPNPRCWCGADLECAQDQYCAFIPQC-OH), the outcome in test [1] and in test [3] was inactive. In addition, in test [2], the inhibition is < 10%. For the same molecule, in test [4], the inhibition entry is “inactive”.
